The list is not random: actives were taken first. Their share in the collection is about 9.8%.
PMI act – activators of human PMI, primary screen, biochemical, fluorescence intensity, near-Km mannose 6-phosphate. Mannose-6-phosphate isomerase (Homo sapiens), P34949. purified human PMI, coupled resazurin fluorescence, 20 min; hits give high values; 1 = vehicle control, 0 substrate-free wells. 0.005% of 190,000 active. activation factor at 20 µM;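 active = activation factor of 2 or more at 20 µM, relative to plate controls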
Target sequence (P34949 whole entry, looked up): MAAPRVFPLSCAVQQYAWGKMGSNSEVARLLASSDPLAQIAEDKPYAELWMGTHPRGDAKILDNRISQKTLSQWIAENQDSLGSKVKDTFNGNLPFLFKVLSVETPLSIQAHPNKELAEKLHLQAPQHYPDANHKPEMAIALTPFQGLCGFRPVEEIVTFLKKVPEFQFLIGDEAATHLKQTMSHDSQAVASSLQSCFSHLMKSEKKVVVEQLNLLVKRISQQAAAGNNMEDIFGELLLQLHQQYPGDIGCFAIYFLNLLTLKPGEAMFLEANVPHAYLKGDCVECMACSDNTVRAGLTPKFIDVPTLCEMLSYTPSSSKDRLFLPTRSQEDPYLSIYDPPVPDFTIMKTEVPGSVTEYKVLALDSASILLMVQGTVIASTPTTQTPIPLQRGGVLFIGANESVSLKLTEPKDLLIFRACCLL
m-calpain inh – inhibitors of pig calpain II, primary screen, biochemical, fluorogenic peptide substrate, 1536-well | inhibition, % at 16 µM | 0.37% of 220,000 active | purified calpain II, 30 min | AID 1236, 2008;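 active = inhibition above about 50%, limit read from the data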
WT yeast gro inh – growth inhibition of WT strain, primary screen, mitochondrial fusion inhibitor project, WT and mutant strains, chemical genetic; 2.1% of 190,000 active; AID 1362, 2008; mitochondrial fusion phenotypic screen; inhibition, % at 10 µM; in the data active = inhibition above about 58%; tested in S. cerevisiae
PMI act hi M6P – human PMI activators, high substrate, primary screen, biochemical, fluorescence intensity, near-saturating mannose 6-phosphate; Mannose-6-phosphate isomerase (Homo sapiens), P34949; coupled PMI enzyme assay, resazurin fluorescence, 20 min; hits give high values; 1 = untreated enzyme, 0 = substrate-free blank; activation factor at 20 µM; 0.34% of 190,000 active; AID 1216, 2008;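 active = activation factor of 2 or more at 20 µM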
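Test system: human phosphomannose isomerase with PGI, G6PDH, diaphorase coupling enzymes; Amount: PMI at 15 ng/mL final; Reagent: Mannose-6-phosphate 1.0 mM (near-saturating) plus 0.22 mM NADP+; Timing: 20 min, room temperature; Technique: resorufin fluorescence at Ex 544/Em 590 nm; Dosing: 20 µM single dose.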
Rad51 HR inh – human RAD51 strand exchange inhibitors, primary screen, biochemical, fluorescence; inhibition, % at 10 µM; 0.085% of 200,000 active; AID 1385, 2008; DNA repair protein RAD51 homolog 1 (Homo sapiens), Q06609; hRad51 DNA strand exchange, fluorescence dequenching;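 active = inhibition above 40% at the single screening dose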
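Test system – preformed human Rad51 ssDNA filaments · Reagent – Donor/quencher-labelled 47-bp dsDNA substrate · Incubation – 37 °C 15-min filament assembly, 30-min compound preincubation, 15-min exchange · Signal – FRET fluorescence dequenching, excitation 485 nm, emission 520 nm · Read-out – percent inhibition from fluorescence, normalised to plate control and blank means · Benchmarks – plate control and blank wells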
Lmaj promast – Leishmania major promastigote growth inhibition, primary screen; Leishmania major promastigotes, resazurin fluorescence viability; inhibition, % at 10 µM; 9% of 200,000 active; in the data active = inhibition above about 50%;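 note: promastigotes grown with compound for 44 hours at 28 °C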
Large screens that a line does not name were inactive.

CCCn1c(N)c(N(CCOC)C(=O)/C=C/c2ccc(C(=O)OC)cc2)c(=O)[nH]c1=O	none
CC(=O)NS(=O)(=O)c1ccc(NC(=O)CSc2ccc(C)cc2)cc1	none
O=C(NC1CCCC1)C(c1ccc(F)cc1)N(Cc1ccccc1Cl)C(=O)CCl (centres undefined)	Lmaj promast 98
CC1=C(C(=O)OCCc2ccccc2)C(c2ccsc2)NC(=O)N1C (centres undefined)	none
NS(=O)(=O)c1ccc(NC(=O)CSc2nc3ccccc3[nH]2)cc1	none
Clc1ccc(CSc2nnc(-c3cccnc3)o2)cc1	none
Cc1nc(Nc2ccc(F)cc2)[nH]c(=O)c1CCC(C)C	Lmaj promast 53
CC(=O)Nc1ccc(Nc2cc(C)nc3c(-c4ccccc4)c(C)nn23)cc1	Lmaj promast 85.3
O=C(c1ccco1)N1CCN(CCCCOc2ccc(F)cc2)CC1	Lmaj promast 91 (no result: Rad51 HR inh)
COc1ccc(NC(=O)COC(=O)c2ccc(OCc3ccc(Cl)cc3Cl)c(OC)c2)c(OC)c1	none
O=C1N=C(N2CCCC2C(=O)O)S/C1=C\c1ccco1 (centres undefined)	none
CCOC(=O)c1sc2nc(CC(=O)OC)nc(N3CCN(c4ccccn4)CC3)c2c1C	none
O=C(Nn1c(C2CCCCC2)nc2ccccc2c1=O)c1ccc(Cl)c([N+](=O)[O-])c1	WT yeast gro inh 82
CCN1CCN(c2cc(C)c3cc(NC(=O)c4cncc(Br)c4)ccc3n2)CC1	Lmaj promast 100.1 (no result: Rad51 HR inh)
Cc1nc2c(-c3ccc(F)cc3)c(C)nn2c(C)c1CCC(=O)NC(C)CCc1ccco1 (centres undefined)	Lmaj promast 100
CN(C)/C=C/C(=O)c1cnc(-c2ccccn2)s1	none
O=C(O)C1C(c2ccccc2)C(C(=O)OCc2ccco2)C1c1ccccc1 (centres undefined)	none
Cc1ccccc1-n1c(SCC(=O)N2CCN(c3ccccc3)CC2)nnc1-c1ccncc1	Lmaj promast 62
COc1ccc(N(C(=O)C(C)C)S(=O)(=O)c2cccs2)cc1	Lmaj promast 80
CCOc1ccc(N(CC(=O)Nc2cccc(N(C)S(C)(=O)=O)c2)S(=O)(=O)c2ccccc2)cc1	Lmaj promast 55 (no result: Rad51 HR inh)
Cc1ccc(N/N=C2\CCS(=O)(=O)c3sccc32)cc1	m-calpain inh 53.8, PMI act hi M6P 2.8
Cc1cc(C)c2nc(NNC(=O)c3cc(-c4cccs4)nc4ccccc34)sc2c1	WT yeast gro inh 63.7 (no result: Rad51 HR inh)
COc1ccc2[nH]cc(/C=C/C(=O)c3ccccc3)c2c1	none (no result: PMI act, WT yeast gro inh, PMI act hi M6P, Lmaj promast)
COc1ccc(CCCC(=O)N/N=C/c2cccc(OC)c2O)cc1C	Lmaj promast 98 (no result: Rad51 HR inh)
CCc1ccc(-c2csc(NC(=O)C3CC(=O)N(c4ccc5c(c4)OCCO5)C3)n2)cc1 (centres undefined)	Lmaj promast 98
Cc1cc(C)cc(Nc2nc(-c3ccc(S(=O)(=O)N4CCCC4)cc3)cs2)c1	Lmaj promast 98.5
CCOC(=O)c1cnc2ccc(OCC)cc2c1NCc1cccnc1	Lmaj promast 65
Cc1cc(C)c(O)c(-c2cc(C(=O)NCc3ccccc3)[nH]n2)c1	Lmaj promast 52
Cn1c(SCC(=O)N/N=C/c2ccc([N+](=O)[O-])s2)nnc1-c1ccc(Cl)cc1	Lmaj promast 100
Cn1nc(C(=O)OCC(=O)Nc2ccc3ccccc3c2)c2ccccc2c1=O	none
Cc1ccccc1C(=O)Nc1nnc(CC(=O)N/N=C/c2ccncc2)s1	none (no result: PMI act, WT yeast gro inh, PMI act hi M6P, Rad51 HR inh, Lmaj promast)
CCCCOc1ccc(C2C(C(=O)c3ccc(C)o3)=C(O)C(=O)N2CC2CCCO2)cc1 (centres undefined)	Lmaj promast 53
COC(=O)C1=C(C)N(c2cccc(C)c2)C(=O)/C1=C\c1cccs1	none (no result: Rad51 HR inh)
Cc1cc(N2CCN(C)CC2)ccc1NC(=O)c1c2c(nc3ccccc13)CCN(Cc1ccccc1)C2	Lmaj promast 100
CC(=O)N(c1ccccc1)C1CCCC1	none
Cc1cc(C)c(NC(=O)/C(=C/c2ccco2)c2ccccc2)c(C)c1	Lmaj promast 59.2
Nc1nc(CN2CCN(c3ccccc3)CC2)nc(Nc2ccc(Cl)cc2)n1	none
O=C(N/C=C/n1cnc2cc(C(F)(F)F)ccc21)c1ccccc1F	none
CCOC(=O)C(=Cc1ccc(-n2ccnc2)cc1)C(=O)OCC	Lmaj promast 79
CC(=O)Nc1ccc2nc(C)n(Cc3ccc(Cl)cc3)c(=O)c2c1	Lmaj promast 78
Cc1ncsc1CCOC(=O)c1cccnc1	none
COc1cc(CNCCO)ccc1OCC(=O)Nc1ccc(Br)cc1	Lmaj promast 100
Cc1nn(-c2ccccn2)c2nc(-c3cccs3)cc(C(=O)NCc3ccco3)c12	Lmaj promast 53.0
O=c1c2ccccc2nc2n1CC/C2=C/N1CCN(c2cccc(C(F)(F)F)c2)CC1	Lmaj promast 55
C=CCN(Cc1nc(-c2ccc(OC)c(OC)c2)oc1C)C1CCS(=O)(=O)C1 (centres undefined)	Lmaj promast 54 (no result: PMI act, PMI act hi M6P)
CCOC(=O)Cc1csc(N/C(=N/S(=O)(=O)c2cc(Br)ccc2OCC)c2ccccc2)n1	none
CCOC(=O)C1CCN(C(=O)c2cc3ccccc3oc2=O)CC1	none
O=S(=O)(Nc1ccc(O)c(CN2CCCCC2)c1)c1ccccc1	Rad51 HR inh 57, Lmaj promast 99
Cn1cc(CN2CCN(Cc3ccc4c(c3)OCO4)CC2)c(-c2ccccc2F)n1	Lmaj promast 60
CCc1ccccc1NC(=O)CN(C)C(=O)CSc1nnc(Nc2ccc(C)cc2)s1	Lmaj promast 72
CCCCOc1ccc(-c2nc(=S)[nH][nH]2)cc1	none
CCCN1CCC(=O)N([C@H](CSc2ccc(OC)cc2)c2ccccc2)CC1	none (no result: PMI act, WT yeast gro inh, PMI act hi M6P, Lmaj promast)
O=C(/C=C/c1ccc2c(c1)OCO2)Nc1cc(S(=O)(=O)N2CCOCC2)ccc1N1CCOCC1	Lmaj promast 64
O=[N+]([O-])c1ccc(Oc2ccc(S(=O)(=O)Nc3ccccc3)cc2)cc1	Lmaj promast 65.6 (no result: Rad51 HR inh)
O=C(CC(NC(=O)c1ccccc1Cl)c1ccccc1)Nc1ccc2c(c1)OCO2 (centres undefined)	Lmaj promast 100
Nc1ccccc1C#Cc1cnccn1	none (no result: PMI act, m-calpain inh, WT yeast gro inh, PMI act hi M6P, Lmaj promast)
Cc1ccc2cc(S(=O)(=O)NCCCN3CCOCC3)ccc2c1	Lmaj promast 93.2
Cc1cc(F)ccc1S(=O)(=O)N1CCCOC1CNC(=O)C(=O)NCCc1c[nH]c2ccccc12 (centres undefined)	none
Cn1cc(CN2CCC(C(=O)N3CCCCC3)CC2)c(-c2ccccc2F)n1	none
Cc1ccc2c(c1)C(c1ccccc1)N(C(=O)c1ccc(Br)o1)CC(=O)N2 (centres undefined)	Lmaj promast 95 (no result: Rad51 HR inh)

High-throughput results (PubChem)
